Laboratory results: publication PMC4716096 (Kidney Research and Clinical Practice, 2012)

Experiments:
[1] = Pharmacokinetic profile of tacrolimus; format: in vivo, human; details: dose-adjusted whole-blood concentrations; P=0.024 and 0.031
Outline: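 Stable Korean kidney recipients (n=18; ≥20 y, ≥6 months post-transplant, creatinine <2.0 mg/dL) on steroid/mycophenolate/tacrolimus, trough-targeted 5–10 ng/mL. Fasting; whole blood drawn pre-morning dose (C0) and at 1–4 h post-dose; mass spectrometry. AUC0–4 by linear trapezoidal rule; values dose-adjusted. Lean/fat mass by bioelectrical impedance; groups split at median, compared by Mann-Whitney U (P<0.05).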

[2] = n-octanol versus water; cited from earlier work
[3] = transplant recipient group with a high BMI; cited from earlier work

- C0 and C4 in the high-fat group compared with the low-fat group [1]: significantly elevated
Structure (SMILES): C=CC[C@@H]1/C=C(\C)C[C@H](C)C[C@H](OC)[C@H]2O[C@@](O)(C(=O)C(=O)N3CCCC[C@H]3C(=O)O[C@H](/C(C)=C/[C@@H]3CC[C@@H](O)[C@H](OC)C3)[C@H](C)[C@@H](O)CC1=O)[C@H](C)C[C@@H]2OC [tacrolimus]
- partition coefficient of tacrolimus in n-octanol relative to water [2]: 1000 fold
- tacrolimus levels [3]: higher than 15 ng/mL
